Bioassay records as filed in PubChem.
Hits are enriched below; roughly 1.9% of the tested compounds scored in any of these assays.
EBI2 antag: EBI2 (human) antagonism | P32249 | EBI2 beta-arrestin recruitment, luminescence, 7a,25-OHC stimulated | inhibition, % at 5 µM | actives 0.81% (n = 360,000) | AID 651636; in the data active = inhibition above about 38%;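 note: enzyme fragment complementation signal reports receptor beta-arrestin coupling in cells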
APJ antagonist: APJ receptor antagonism; P35414; CHO-K1 APJ beta-arrestin complementation, luminescence; inhibition, % at 20 µM; actives 0.32% (n = 330,000); AID 2521;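 active = inhibition above about 40% at 20 µM, limit read from the data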;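 note: cells challenged with 10 nM apelin-13 agonist together with compound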
Target sequence (P35414 whole entry, looked up): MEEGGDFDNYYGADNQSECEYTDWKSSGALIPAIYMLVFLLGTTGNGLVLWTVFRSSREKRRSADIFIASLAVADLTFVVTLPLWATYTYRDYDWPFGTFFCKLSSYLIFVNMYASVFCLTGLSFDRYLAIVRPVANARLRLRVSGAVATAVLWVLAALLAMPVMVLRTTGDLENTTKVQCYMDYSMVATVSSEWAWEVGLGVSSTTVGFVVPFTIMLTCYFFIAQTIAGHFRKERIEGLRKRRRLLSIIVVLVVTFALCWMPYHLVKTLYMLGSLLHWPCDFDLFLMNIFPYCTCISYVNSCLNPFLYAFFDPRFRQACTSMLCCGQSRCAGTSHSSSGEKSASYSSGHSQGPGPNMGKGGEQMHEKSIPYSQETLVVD
CXCR6 inh: inhibitors of human CXCR6 receptor. inhibition, % at 20 µM. CHO-K1 PathHunter CXCR6 beta-arrestin, luminescence. AID 602244. O00574. actives 0.36% (n = 360,000); in the data active = inhibition above about 34%, passing the limit was not always enough;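 note: antagonist mode with CXCL16 agonist at 10 nM final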
CCR6 antagonist: blocks CCL20-driven beta-arrestin recruitment at human CCR6; P51684; CHO-K1 CCR6 PathHunter beta-arrestin, luminescence, CCL20-stimulated; inhibition, % at 20 µM; actives 0.49% (n = 340,000);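 active = compounds whose inhibition of the agonist-driven luminescence signal at 20 µM reaches about 50%, limit read from the data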;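 note: cells stimulated with CCL20 at 14 nM final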
APJ ag: activates the human apelin receptor APJ | P35414 | CHO-K1 APJ PathHunter beta-arrestin, luminescence; 0% DMSO wells, 100% apelin | activation, % at 20 µM | actives 0.11% (n = 330,000) | AID 2520;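 active = activation more than six SD over the plate average, tested at 20 µM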
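Assay system: CHO-K1 APJ beta-arrestin complementation cell line / Compound: single test compound dose, 20 µM final, 1% DMSO / Times: overnight seeding, 90 min compound at 25 °C, 1 h detection / Technique: beta-gal luminescence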
TAG inh: reduces triacylglycerol accumulation in H9c2 cells; AID 651582; Nile Red lipid (TAG) fluorescence; cells loaded with 200 µM oleic acid; inhibition, % at 12.5 µM; actives 0.66% (n = 230,000);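 active = pattern-corrected inhibition of lipid staining of at least 50% with the nuclear-stain viability signal not falling by more than 50%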
A number is an active result; n = inactive; x = no result given.

SMILES	EBI2 antag	APJ antagonist	CXCR6 inh	CCR6 antagonist	APJ ag	TAG inh
CC(C(=O)Nc1ccc2c(c1)OCO2)n1cnc2c1c(=O)n(C)c(=O)n2C (centres undefined)	n	n	n	n	n	n
CCc1ccc(NC(=O)C2CCN(S(=O)(=O)c3ccc4c(c3)N(C(C)=O)CCO4)CC2)cc1	n	n	n	n	n	x
COC(=O)C1=NN(C(=O)c2cccc(Br)c2)C(O)(c2ccc(Cl)cc2)C1 (centres undefined)	n	n	45.3	x	n	n
O=[N+]([O-])c1ccc(N=NN(CCO)CCO)cc1	n	n	n	n	n	x
Oc1ccc(CN2CCCCC2)c2cccnc12	n	n	n	n	n	x
CCCCC(=O)NC(c1ccc(Cl)cc1)c1ccc2cccnc2c1O (centres undefined)	n	n	n	n	n	52
CC(C)C(=O)NC(c1ccco1)c1ccc2cccnc2c1O (centres undefined)	n	n	n	n	n	72
O=C(c1cc(-c2ccco2)on1)N1CCN(C(c2ccccc2)c2ccccc2)CC1	91.1	n	n	n	n	x
CCOC(=O)c1ccccc1NC(=O)Cn1c(=O)n(Cc2ccccc2)c(=O)c2c(C)c(C)sc21	n	n	n	n	n	x
COc1cccc(-c2cc(C(=O)N3CCN(S(=O)(=O)c4ccccc4)CC3)[nH]n2)c1	n	n	n	n	n	n
COc1ccc2c(c1)c(=O)oc1c(C)c(OCc3cc(C(=O)O)oc3C)ccc12	n	n	n	55.7	n	n
O=C(N/N=C/c1ccc(O)c([N+](=O)[O-])c1)C(O)(c1ccccc1)c1ccccc1	n	n	n	n	n	x
O=C(NCc1ccco1)/C(=C/c1ccc(C(F)(F)F)cc1)c1nc2ccccc2[nH]1	n	n	n	n	n	n
C=C1CCN(C(C)C(=O)OC)S(=O)(=O)c2ccccc21 (centres undefined)	n	n	n	n	n	55.4
CCOc1ccc2nc(COC(=O)c3ccco3)c(C(C)=O)[n+]([O-])c2c1	n	n	n	n	n	n
S=C(NN=C(c1ccccc1)c1ccccn1)N(Cc1ccccn1)Cc1ccccn1	n	x	n	n	x	62
CN(C)c1ccc(C=C2SC(=S)NC2=O)cc1	n	x	n	n	x	n
Cc1cccc2c1N(CCCOc1ccc(C(C)(C)C)cc1)C(=O)C2=O	n	n	n	51	n	n
Cc1ccc(S(=O)(=O)N2CCCN(Cc3nc4ccccc4c(=O)[nH]3)CC2)cc1	n	n	n	n	n	n
Cc1ccsc1C1Nc2ccc3ncccc3c2C2=C1C(=O)CCC2 (centres undefined)	69.6	n	n	n	n	x
CC1(C(=O)NC(=S)NNC(=O)c2ccncc2)CCCCC1	n	n	n	n	n	n
CCSc1nnc(NC(=O)c2cnccn2)s1	x	n	x	n	n	x
COc1cc2nc(C3CCC3)nc(N3CCN(c4ccccn4)CC3)c2cc1OC	52	n	n	n	n	x
CC(=O)N1CCOc2ccc(S(=O)(=O)N3CCC(C(=O)Nc4ccc(C)cc4)CC3)cc21	n	n	n	n	n	x
O=C(O)c1ccc2c(c1)S(=O)(=O)c1cc(N3CCN(c4ncccn4)CC3)ccc1C2=O	n	x	n	x	x	n
SMILES	EBI2 antag	APJ antagonist	CXCR6 inh	CCR6 antagonist	APJ ag	TAG inh
N#CC1=C(N)C(C#N)(C#N)[C@H](c2cccnc2)[C@H]2CN(C(=O)OCc3ccccc3)CC=C12	n	n	n	n	n	n
CN(Cc1ccc(Cl)s1)C(=O)CCl	n	n	n	n	n	65
O=C(O)c1ccc(N2C(=O)/C(=C/c3ccc(-c4ccc([N+](=O)[O-])cc4)o3)C=C2c2ccccc2)cc1	n	n	45	x	n	n
CC(C(=O)NC1CCCCC1)N1CCN(S(=O)(=O)c2cccs2)CC1 (centres undefined)	n	n	n	n	n	n
CC(C)NC(=O)Nc1cccc2c1O[C@H](CN(C)C(=O)NC1CCCCC1)[C@H](C)CN([C@H](C)CO)C2=O	n	n	n	n	n	n
CN(CCOc1ccc(Cl)cc1)C(=O)C1CCN(C(=O)c2ccc(F)cc2)CC1	n	n	n	n	n	n
COc1ccc(-c2sc3cc4c(cc3c2C#CC2(N)CCCCC2)OCO4)cc1	n	n	n	n	n	59.2
Cc1ccc(S(=O)(=O)CCC(=O)c2cccc([N+](=O)[O-])c2)cc1	n	n	n	59	n	n
CCOC(CN=c1nc(N(C)C)ss1)OCC	n	x	60	92	x	n
COc1ccc(N(CC(=O)NCCSCc2cccc(Cl)c2)S(C)(=O)=O)cc1Cl	n	n	n	n	n	n
CC(NO)C(C)(C)NO (centres undefined)	n	n	n	58	n	n
Cc1nn(CCC(=O)N2CCN(S(=O)(=O)c3ccccc3)CC2)c(C)c1C	n	n	n	n	n	x
COc1ccc(-n2c(O)c(/C=N/Nc3nc(C)cc(C)n3)c3ccccc3c2=O)cc1OC	n	n	37	73	n	n
Cc1cccc2nc(CSc3nc4ccc([N+](=O)[O-])cc4[nH]3)c(Br)n12	n	n	n	52	n	x
Clc1ccc(OCCCCCN2CCOCC2)cc1	n	n	n	n	n	x
COc1ccc(-c2nc(=S)c3ccc4ccccc4c3[nH]2)cc1	n	x	45.1	70.8	x	n
CCSc1ccc(-c2nn(-c3ccccc3)cc2/C=C(/C#N)C(=O)NC)cc1	n	x	n	n	x	x
COc1cc(/C=N/N=C(N)N)ccc1OCc1ccccc1Cl	n	n	n	n	22.0	n
CCOC(=O)N1CCC(NC(=O)c2cc(-c3ccc(F)cc3)[nH]c2C)CC1	n	n	n	n	n	n
Cc1ccc(C(=O)OCC(=O)NCc2ccco2)cc1C	n	n	n	n	n	n
O=C(NCc1cccnc1)/C(=C\c1ccc(-c2ccc(Br)cc2)o1)S(=O)(=O)c1ccccc1	62	n	n	n	n	x
C=CCc1cccc(/C=N/NC(=O)C(C)Nc2cccc(C)c2)c1O (centres undefined)	39.6	n	n	n	n	x
COc1ccc(-c2csc(C(O)c3ccc(F)c(OC)c3)n2)cc1 (centres undefined)	n	x	n	x	x	n
CCc1c(C)nc(N2CCN(c3ccc(Cl)cc3)CC2)[nH]c1=O	n	n	n	n	n	x
CN(CCOc1ccccc1)C(=O)C1CCN(C(=O)c2ccc(Cl)cc2)CC1	64	n	n	n	n	n
CC(CN1CCOCC1)OC(=O)c1cccc(Cl)c1 (centres undefined)	n	n	n	n	n	x
